Test [1] deals with Human immunodeficiency virus type 2 pol protein (Human immunodeficiency virus 2, UniProt P88142). The experiment in a line: Tested for inhibitory concentration against HIV-2 protease. The test is classed as functional. Summed up: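 HIV-2 protease (ROD) purified the same way as HIV-1 protease, which was bacterially expressed; value reported as IC50.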
Test [2] has as its target Human immunodeficiency virus type 1 protease (Human immunodeficiency virus 1) (UniProt Q72874). Put plainly: Tested for inhibitory concentration against spread of HIV-1 in MT-4 human T-lymphoid cells infected with IIIb isolate. The test is classed as functional, cell-based. An outline of the steps:
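MT-4 cells grown in RPMI-1640 with 10% inactivated FBS, 4 mM glutamine and penicillin/streptomycin at 37 °C under CO2. Cells were pretreated 24 h with serially diluted compound (DMSO stock), then infected at 250 000 cells/mL, MOI 0.01. Compound was refreshed every 2–3 days. CIC was read by anti-HIV-1 immunofluorescence (complete block of spread, 7–24 days) or p24 ELISA (>95% reduction).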

In test [3] the target is Human immunodeficiency virus type 1 protease (Human immunodeficiency virus 1, UniProt Q72874). Put plainly: Tested for inhibitory concentration against HIV-1 protease.

pIC50: −log10 of the molar value.

Sequence of Human immunodeficiency virus type 2 pol protein (P88142 whole entry): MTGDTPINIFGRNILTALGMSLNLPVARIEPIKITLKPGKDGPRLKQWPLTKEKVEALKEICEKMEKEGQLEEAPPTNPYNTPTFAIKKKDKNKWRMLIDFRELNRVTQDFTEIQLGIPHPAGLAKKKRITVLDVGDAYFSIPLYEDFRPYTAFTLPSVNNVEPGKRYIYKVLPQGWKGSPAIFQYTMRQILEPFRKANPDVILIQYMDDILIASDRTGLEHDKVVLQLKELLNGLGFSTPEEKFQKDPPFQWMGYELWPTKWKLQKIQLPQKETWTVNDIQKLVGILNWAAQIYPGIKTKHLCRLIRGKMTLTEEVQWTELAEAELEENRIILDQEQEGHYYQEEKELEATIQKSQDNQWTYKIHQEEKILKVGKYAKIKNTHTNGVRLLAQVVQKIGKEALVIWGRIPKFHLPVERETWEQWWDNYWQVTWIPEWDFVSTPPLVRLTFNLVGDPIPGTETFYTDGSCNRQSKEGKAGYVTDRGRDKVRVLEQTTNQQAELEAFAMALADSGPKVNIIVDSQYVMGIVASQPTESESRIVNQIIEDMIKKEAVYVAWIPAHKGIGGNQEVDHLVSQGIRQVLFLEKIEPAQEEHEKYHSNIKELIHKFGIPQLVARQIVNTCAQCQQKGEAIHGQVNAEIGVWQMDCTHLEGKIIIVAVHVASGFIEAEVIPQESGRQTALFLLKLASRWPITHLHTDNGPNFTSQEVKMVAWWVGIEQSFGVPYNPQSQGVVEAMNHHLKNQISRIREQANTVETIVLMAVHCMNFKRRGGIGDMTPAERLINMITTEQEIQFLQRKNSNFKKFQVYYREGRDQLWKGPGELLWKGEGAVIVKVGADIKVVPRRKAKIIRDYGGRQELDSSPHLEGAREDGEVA

As a reminder, the pIC50 is the IC50 on a negative log10 scale, so that one unit is a factor of ten. A low value points to a large IC50. The term IC95 denotes the point of the concentration-response curve where the effect stands at 95%. A low value points to greater potency. Compound `CC(C)(C)NC(=O)[C@@H]1C[C@@H]2CCCC[C@@H]2CN1C[C@@H](O)[C@H](Cc1ccccc1)NC(=O)[C@H](CC(N)=O)NC(=O)c1ccc2ccccc2n1` gave a pIC50 in test [1] of 9.30. The compound further came in with an IC95 in test [2] of 22 nM. Consider `CC(C)(C)NC(=O)[C@@H]1C[C@@H]2CCCC[C@@H]2CN1C[C@@H](O)[C@H](Cc1ccccc1)NC(=O)[C@@H](NC(=O)c1cnccn1)[C@H]1CCOC1`, for which the pIC50 in test [3] was 8.55. As to `COC(=O)c1nc(Cl)c(N[C@H](C(=O)N[C@@H](Cc2ccccc2)[C@H](O)CN2C[C@H]3CCCC[C@H]3C[C@H]2C(=O)NC(C)(C)C)[C@H]2CCOC2)nc1N`, the negative-log IC50 (pIC50) in test [1] was 7.60; in test [3], 9.80. In test [2], the IC95 was determined as 3 nM. Regarding `CC(C)[C@H](NC(=O)c1ccc2ccccc2n1)C(=O)N[C@@H](Cc1ccccc1)[C@H](O)CN1C[C@H]2CCCC[C@H]2C[C@H]1C(=O)NC(C)(C)C`, the results for the pIC50 in test [1] and in test [3] were 8.49 and 9.15, respectively. Besides, in test [2], the IC95 stood at 100 nM. For the compound `CC(C)[C@H](NC(=O)c1cnc2ccccc2n1)C(=O)N[C@@H](Cc1ccccc1)[C@H](O)CN1C[C@H]2CCCC[C@H]2C[C@H]1C(=O)NC(C)(C)C`, the negative logarithm of the IC50 (pIC50) in test [3] was 9.41. In the case of `CC(C)(C)NC(=O)[C@@H]1C[C@@H]2CCCC[C@@H]2CN1C[C@@H](O)[C@H](Cc1ccccc1)NC(=O)[C@@H](NC(=O)c1ccc2ccccc2n1)[C@H]1CCS(=O)(=O)C1`, the pIC50 in test [3] was 9.30.

For the compound `CC(C)[C@H](NC(=O)c1cc(=O)c2ccccc2o1)C(=O)N[C@@H](Cc1ccccc1)[C@H](O)CN1C[C@H]2CCCC[C@H]2C[C@H]1C(=O)NC(C)(C)C`, the 95% effect concentration (IC95) in test [2] amounted to 25 nM. Further, the negative logarithm of the IC50 (pIC50) in test [3] was 9.82. `CC(C)(C)NC(=O)[C@@H]1C[C@@H]2CCCC[C@@H]2CN1C[C@@H](O)[C@H](Cc1ccccc1)NC(=O)[C@@H](NC(=O)c1cc(=O)c2ccccc2o1)[C@H]1CCOC1` yielded a 95% effect concentration (IC95) in test [2] of 25 nM. Further, the negative-log IC50 (pIC50) in test [3] is 9.96. In test [2], `CC(C)(C)NC(=O)[C@@H]1C[C@@H]2CCCC[C@@H]2CN1C[C@@H](O)[C@H](Cc1ccccc1)NC(=O)[C@@H](NC(=O)c1ccc2ccccc2n1)[C@@H]1CCSC1` gave a concentration for an effect of 95% (IC95) of over 200 nM. The pIC50 in test [3] is 8.48. Take `CC(C)(C)NC(=O)[C@@H]1C[C@@H]2CCCC[C@@H]2CN1C[C@@H](O)[C@H](Cc1ccccc1)NC(=O)[C@@H](NC(=O)c1ccc2ccccc2n1)C1CCOC1` (stereo partly specified): the values for the pIC50 in test [1] and in test [3] were 9.62 and 10.27, respectively. In addition, the concentration for an effect of 95% (IC95) in test [2] was 8 nM. For the compound `CC(C)(C)NC(=O)[C@@H]1C[C@@H]2CCCC[C@@H]2CN1C[C@@H](O)[C@H](Cc1ccccc1)NC(=O)[C@@H](NC(=O)c1cnc2ccccc2n1)[C@H]1CCOC1`, in test [2], the IC95 is 12 nM. In addition, the pIC50 in test [3] is 9.92. On to `CN1CCN(c2ncc(C(=O)N[C@H](C(=O)N[C@@H](Cc3ccccc3)[C@H](O)CN3C[C@H]4CCCC[C@H]4C[C@H]3C(=O)NC(C)(C)C)[C@H]3CCOC3)nc2Cl)CC1`, for which the pIC50 in test [1] was 9.74; in test [3], 10.15. This compound had an IC95 in test [2] of 12 nM. In test [3], `CC(C)(C)NC(=O)[C@@H]1C[C@@H]2CCCC[C@@H]2CN1C[C@@H](O)[C@H](Cc1ccccc1)NC(=O)[C@@H](NC(=O)c1ccc2ccccc2n1)C1CCOCC1` showed a pIC50 of 7.17. `CN(C)c1ncc(C(=O)N[C@H](C(=O)N[C@@H](Cc2ccccc2)[C@H](O)CN2C[C@H]3CCCC[C@H]3C[C@H]2C(=O)NC(C)(C)C)[C@H]2CCOC2)nc1Cl` came in with a concentration for an effect of 95% (IC95) in test [2] of 12 nM. The pIC50 in test [3] was 10.22. In test [2], `CC(C)(C)NC(=O)[C@@H]1C[C@@H]2CCCC[C@@H]2CN1C[C@@H](O)[C@H](Cc1ccccc1)NC(=O)[C@@H](NC(=O)c1ccc2ccccc2n1)[C@H]1CCSC1` showed a 95% effect concentration (IC95) of 50 nM. In test [3], this compound gave a negative logarithm of the IC50 (pIC50) of 9.22. `CC(C)(C)NC(=O)[C@@H]1C[C@@H]2CCCC[C@@H]2CN1C[C@@H](O)[C@H](Cc1ccccc1)NC(=O)[C@@H](NC(=O)c1ccc2ccccc2n1)C1CCCC1` gave a pIC50 in test [3] of 8.59. For the compound `CN(C)c1nc(N)c(C(=O)N[C@H](C(=O)N[C@@H](Cc2ccccc2)[C@H](O)CN2C[C@H]3CCCC[C@H]3C[C@H]2C(=O)NC(C)(C)C)[C@H]2CCOC2)nc1Cl`, the 95% effect level in test [2] (IC95) was put at 25 nM. In test [3], the negative-log IC50 (pIC50) was 9.62.

`CC(C)(C)NC(=O)[C@@H]1C[C@@H]2CCCC[C@@H]2CN1C[C@@H](O)[C@H](Cc1ccccc1)NC(=O)[C@@H](NC(=O)c1ccc2ccccc2n1)[C@@H]1CCOC1`: in test [2], the 95% effect level (IC95) was put at 100 nM. Also, in test [3], the pIC50 is 8.27. For the compound `CC(C)(C)NC(=O)[C@@H]1C[C@@H]2CCCC[C@@H]2CN1C[C@@H](O)[C@H](Cc1ccccc1)NC(=O)[C@@H](NC(=O)c1ccc2ccccc2n1)[C@@H]1CCS(=O)(=O)C1`, the pIC50 in test [3] is 7.41.

The values above are taken from ChEMBL document CHEMBL1126759, “Potent HIV protease inhibitors: the development of tetrahydrofuranylglycines as novel P2-ligands and pyrazine amides as P3-ligands” (J Med Chem, 1993).
